Published values from different studies.
Lines come from different studies, so protocols differ.
Target: Serine/threonine-protein kinase 26 (STK26, Homo sapiens, UniProt Q9P289)

COc1ccnn2ncc(-c3ccnc(N(C)C)n3)c12
remaining signal (cell-free assay; 1 µM): 86%

COc1cc(-c2cc(-c3ccc(N4CCNCC4)cc3)cnc2C)cc(OC)c1OC
inhibition (enzyme activity; inhibitor; 1 µM): 12%

CN(c1nccc(-c2cnn3ncccc23)n1)C1CC1
remaining signal (cell-free assay; 1 µM): 100%

c1ccc(N2CCN(Cc3nc4ccccc4[nH]3)CC2)nc1
remaining binding (binding; competition with immobilised ligand; 1 µM): 100%

COc1cc(-c2cc(-c3ccc(N4CCNCC4)cc3)cnc2N)cc(OC)c1OC
inhibition (enzyme activity; inhibitor; 0.1 µM): 0%

Cc1cnc(NC2CCOCC2)nc1-n1cnc(C(=O)NC(CN)c2cc(F)cc(Cl)c2)c1 (stereo not drawn)
remaining activity (enzyme activity; inhibitor; radiometric; 1 µM): 109%

Oc1cccc(-c2nc(N3CCOCC3)c3oc4ncccc4c3n2)c1
remaining activity (enzyme activity; inhibitor; 10 µM): 114%

Cc1cnn2ncc(-c3ccnc(N(C)C)n3)c2c1
remaining signal (cell-free assay; 1 µM): 98%

Oc1cccc(-c2nc(N3CCOCC3)c3oc4ncccc4c3n2)c1
remaining signal (cell-free assay; 0.5 µM): 98.6%

Cc1cc(NC(=O)c2cccc3cc(-c4cccc5[nH]nc(N)c45)ccc23)ccc1F
activity vs control (enzyme activity; inhibitor; 0.1 µM): 107%

COc1cc2ncnc(Nc3ccc(Oc4ccccc4)c(C)c3C)c2cc1OC
inhibition (enzyme activity; inhibitor; 1 µM): 21%

CCCCNc1ncc2c(-c3ccc(F)cc3)nn(C[C@H]3CC[C@H](N)CC3)c2n1
inhibition (target engagement in cells; inhibitor; chemoproteomics; 20 mM): 1.8%

F[C@@H]1CCN(c2nccc(-c3cnn4ncccc34)n2)C1
remaining signal (cell-free assay; 1 µM): 100%

CC(=O)N1CCC(c2ccc(C(=O)NC(=N)N)cc2C(F)(F)F)CC1
remaining binding (cell-free assay; competition with immobilised ligand; 1 µM): 97%

Oc1ccc(-c2nc(-c3ccncc3)c(-c3ccc(F)cc3)[nH]2)cc1
remaining signal (cell-free assay; 0.5 µM): 101%

COc1cc(Nc2cnc(C#N)c(O[C@H](C)CN(C)C)n2)ncc1-c1cnn(C)c1
remaining activity (enzyme activity; inhibitor; radiometric; 1 µM): 83%

NS(=O)(=O)c1cc(NC(=O)Cc2ccccc2)ccc1Oc1cccc(Cl)c1
remaining binding (cell-free assay; competition with immobilised ligand; 1 µM): 99%

CCN1CCC2(CC1)NC(=O)c1c(c3ccc(Cl)c(Cl)c3n1C)C2C#N (racemic)
ΔTm (thermal stability; DSF; 10 µM): -0.2 °C

N#CCCc1ccc2c(c1)-c1[nH]c3ccc([N+](=O)[O-])cc3c1CC(=O)N2
remaining signal (cell-free assay; 0.5 µM): 65.1%

O=C1NC(c2ccccn2)Sc2ccccc21 (stereo not drawn)
remaining binding (cell-free assay; competition with immobilised ligand; 1 µM): 80%

CC/C(=N\NC(=O)NCc1cccc(O)c1)c1ccc(O)c(C)c1O
inhibition (enzyme activity; inhibitor; 0.1 µM): 1.3%

CN1CC(Oc2cnc(C#N)cc2-c2ccn3nc(NC(=O)C4CC4)cc3c2)C1
inhibition (enzyme activity; inhibitor; 1 µM): -9%

CC(C)(C)c1nc(-c2cccc(NS(=O)(=O)c3c(F)cccc3F)c2F)c(-c2ccnc(N)n2)s1
remaining activity (enzyme activity; inhibitor; radiometric; 1 µM): 103%

CS(=O)(=O)c1cc(C2(NC(=O)c3cncc4c3cnn4-c3ccc(F)cc3)CC2)ccn1
remaining binding (cell-free assay; competition with immobilised ligand; 1 µM): 97%

COc1cccc2c(NCc3ccccc3)nc(-n3c(N)nc4ccccc43)nc12
inhibition (target engagement in cells; inhibitor; chemoproteomics; 20 mM): 31.1%

N[C@H]1CCN(c2nccc(-c3cnn4ncccc34)n2)C1
remaining signal (cell-free assay; 1 µM): 71%

FC(F)c1nc2ccccc2n1-c1nc(N2CCOCC2)nc(N2CCOCC2)n1
remaining activity (enzyme activity; inhibitor; 10 µM): 88%

FC(F)(F)Oc1cccc(-c2cnc3ccc(-c4ccncc4)nn23)c1
activity vs control (enzyme activity; inhibitor; radiometric; 1 µM): 96%

Cc1sc(C(=O)NC2COC2)cc1-n1cc(NC(=O)Nc2c(F)cccc2Cl)cn1
remaining activity (enzyme activity; inhibitor; 10 µM): 72.4%

N#CC1c2c([nH]c3c(Cl)c(Cl)ccc23)C(=O)NC12CCCCC2 (racemic)
ΔTm (thermal stability; DSF; 10 µM): 0.1 °C

CC(C)(C)C(=O)c1sc(NC2CCCCC2)nc1N
remaining activity (enzyme activity; inhibitor; 10 µM): 90%

CN(C)c1nccc(-c2cnn3ncccc23)n1
remaining signal (cell-free assay; 1 µM): 100%

Cn1c2c(Cl)c(Cl)ccc2c2cc[nH]c(=O)c21
ΔTm (thermal stability; DSF; 10 µM): 1.5 °C

N#CC1(c2ccccn2)CCN(Cc2cc(C(=O)N3CCCC3)c(=O)n3ccccc23)CC1
remaining binding (cell-free assay; competition with immobilised ligand; 1 µM): 100%

CN1CCC2(CC1)NC(=O)c1c(c3ccc(Cl)c(Cl)c3n1C)C2C#N (racemic)
ΔTm (thermal stability; DSF; 10 µM): 1.7 °C

CN(C)C(=O)Cn1cc(-c2nc(C3(c4ccc(-c5cnc(N)nc5)cc4)CC3)no2)cn1
remaining binding (cell-free assay; competition with immobilised ligand; 1 µM): 89%

CCCS(=O)(=O)Nc1ccc(F)c(C(=O)c2c[nH]c3ncc(-c4ccc(Cl)cc4)cc23)c1F
inhibition (enzyme activity; inhibitor; 1 µM): < 10%

C[C@H](c1ccc(F)cc1)N(Cc1cccc(C(=O)O)c1)C(=O)c1cnc2ccccc2c1
remaining binding (cell-free assay; competition with immobilised ligand; 1 µM): 79%

CN(C)C1CCN(CC#Cc2nn(C3CCCC3)c3nc(NCc4ccccc4)ncc23)C1 (stereo not drawn)
inhibition (enzyme activity; inhibitor; FRET; 0.1 µM): 9%
